pIC50: −log10 of the molar value. ≈ marks a conversion by molar mass, not a printed value. Calls of active or inactive are those of the source. The calls are words filed in the database; no cut-off is given here.
Assays:
[1] = target: T1, Rho-associated protein kinase 1 (Homo sapiens, UniProt Q13464); test: Inhibition of ROCK1 assessed as ATP cunsumption
Target sequence in this assay (Q13464 whole entry): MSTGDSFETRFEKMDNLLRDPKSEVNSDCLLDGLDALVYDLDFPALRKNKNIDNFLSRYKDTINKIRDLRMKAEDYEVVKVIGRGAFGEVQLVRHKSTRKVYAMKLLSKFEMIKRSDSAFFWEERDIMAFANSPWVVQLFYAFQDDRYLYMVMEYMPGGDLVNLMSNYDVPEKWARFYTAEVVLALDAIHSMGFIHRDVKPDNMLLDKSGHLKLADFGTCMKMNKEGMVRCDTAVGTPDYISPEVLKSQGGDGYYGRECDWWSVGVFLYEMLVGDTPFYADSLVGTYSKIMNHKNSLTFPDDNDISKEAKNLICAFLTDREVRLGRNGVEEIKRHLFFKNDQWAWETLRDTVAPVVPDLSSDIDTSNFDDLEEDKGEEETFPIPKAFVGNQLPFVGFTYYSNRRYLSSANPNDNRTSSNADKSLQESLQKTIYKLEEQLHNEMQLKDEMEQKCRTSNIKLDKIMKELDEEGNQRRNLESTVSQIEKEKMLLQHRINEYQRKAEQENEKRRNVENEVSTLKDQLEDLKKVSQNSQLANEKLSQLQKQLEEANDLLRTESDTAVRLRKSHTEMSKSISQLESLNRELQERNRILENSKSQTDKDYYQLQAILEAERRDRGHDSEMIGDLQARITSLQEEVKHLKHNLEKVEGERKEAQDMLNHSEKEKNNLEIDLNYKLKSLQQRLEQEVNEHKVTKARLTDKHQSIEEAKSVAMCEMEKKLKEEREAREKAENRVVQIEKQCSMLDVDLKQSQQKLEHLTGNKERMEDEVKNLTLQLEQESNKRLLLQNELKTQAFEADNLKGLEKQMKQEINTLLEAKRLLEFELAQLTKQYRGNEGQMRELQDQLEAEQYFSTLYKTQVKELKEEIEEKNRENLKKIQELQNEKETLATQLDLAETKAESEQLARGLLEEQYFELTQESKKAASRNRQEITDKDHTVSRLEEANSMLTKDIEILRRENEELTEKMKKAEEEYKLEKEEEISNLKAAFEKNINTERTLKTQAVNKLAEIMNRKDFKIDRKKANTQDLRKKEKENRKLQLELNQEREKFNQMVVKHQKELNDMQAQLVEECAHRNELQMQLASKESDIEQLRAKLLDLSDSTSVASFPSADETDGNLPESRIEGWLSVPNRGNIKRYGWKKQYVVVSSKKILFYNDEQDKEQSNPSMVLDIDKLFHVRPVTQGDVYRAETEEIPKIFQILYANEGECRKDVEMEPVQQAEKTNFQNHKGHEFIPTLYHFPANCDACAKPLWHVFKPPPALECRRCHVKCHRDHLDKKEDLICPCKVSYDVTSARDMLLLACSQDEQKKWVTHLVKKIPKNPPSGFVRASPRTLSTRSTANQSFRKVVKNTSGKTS

[2] = target: T1, Rho-associated protein kinase 1; test: Inhibition of ROCK1 assessed as ATP cunsumption relative to control
In short: (§1)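 ROCK1 enzyme reaction in 20 mM Tris-HCl pH 7.5, 10 mM MgCl2, 0.4 mM CaCl2, 0.15 mM EGTA, 0.1 mg/ml BSA. Compounds are run as an 11-point half-log series (final top 96 µM, 1% DMSO, 2–4 replicate wells) for 2 h at 30 °C. Readout is Easylite luminescence, normalized to DMSO and HMN-1152 controls. Values are means of ≥2 independent experiments.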
Target sequence in this assay (Q13464 2-1354 limits assumed): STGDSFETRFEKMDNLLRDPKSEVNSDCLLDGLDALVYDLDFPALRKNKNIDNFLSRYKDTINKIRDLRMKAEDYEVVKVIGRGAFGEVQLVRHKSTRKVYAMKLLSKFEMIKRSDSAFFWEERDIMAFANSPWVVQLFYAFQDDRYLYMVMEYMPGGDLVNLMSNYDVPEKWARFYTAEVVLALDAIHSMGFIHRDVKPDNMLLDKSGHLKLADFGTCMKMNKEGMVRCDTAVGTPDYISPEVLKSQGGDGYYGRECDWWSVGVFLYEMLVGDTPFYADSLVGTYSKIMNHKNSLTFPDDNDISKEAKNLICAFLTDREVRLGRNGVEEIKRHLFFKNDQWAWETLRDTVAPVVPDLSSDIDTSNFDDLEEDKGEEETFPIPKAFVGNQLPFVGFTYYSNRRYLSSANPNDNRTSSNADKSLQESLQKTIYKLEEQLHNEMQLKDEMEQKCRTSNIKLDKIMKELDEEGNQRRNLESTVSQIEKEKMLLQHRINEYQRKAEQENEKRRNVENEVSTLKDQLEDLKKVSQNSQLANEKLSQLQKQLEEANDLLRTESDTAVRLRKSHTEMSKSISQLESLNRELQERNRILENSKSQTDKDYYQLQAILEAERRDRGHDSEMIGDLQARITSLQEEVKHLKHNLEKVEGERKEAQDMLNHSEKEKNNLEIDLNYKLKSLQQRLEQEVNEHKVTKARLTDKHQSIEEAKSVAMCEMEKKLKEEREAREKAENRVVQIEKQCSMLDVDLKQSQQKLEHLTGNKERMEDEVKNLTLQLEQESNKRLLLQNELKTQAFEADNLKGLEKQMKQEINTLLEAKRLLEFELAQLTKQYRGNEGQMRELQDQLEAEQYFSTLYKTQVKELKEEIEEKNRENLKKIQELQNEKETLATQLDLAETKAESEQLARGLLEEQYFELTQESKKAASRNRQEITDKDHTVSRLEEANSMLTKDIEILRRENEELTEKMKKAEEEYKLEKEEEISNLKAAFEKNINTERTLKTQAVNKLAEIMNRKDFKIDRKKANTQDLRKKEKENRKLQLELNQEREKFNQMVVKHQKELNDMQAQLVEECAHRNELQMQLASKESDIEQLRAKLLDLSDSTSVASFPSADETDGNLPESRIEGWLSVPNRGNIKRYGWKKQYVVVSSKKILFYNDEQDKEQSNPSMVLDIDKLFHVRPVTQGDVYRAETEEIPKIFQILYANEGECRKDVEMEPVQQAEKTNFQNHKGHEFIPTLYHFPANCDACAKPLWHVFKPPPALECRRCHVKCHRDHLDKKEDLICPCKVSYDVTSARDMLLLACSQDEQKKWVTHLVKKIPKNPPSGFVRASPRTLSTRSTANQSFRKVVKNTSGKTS

[3] = Aqueous solubility of the compound; format: physicochemical; conditions: water (aqueous)
Cynomolgus monkey [4] = test: Reduction of intraocular pressure in ocular hypertensive cynomolgus monkey at 250 ug/eye after 6 hrs; format: functional, Macaca fascicularis; set-up: scale not given: the % may be the effect or the level left
Cynomolgus monkey [5] = test: Reduction of intraocular pressure in laser-induced ocular hypertensive cynomolgus monkey at 250 ug/eye after 6 hrs; format: functional, Macaca fascicularis; set-up: scale not given: the % may be the effect or the level left
Cynomolgus monkey [6] = test: Reduction of intraocular pressure in ocular hypertensive cynomolgus monkey at 250 ug/eye after 1 hr; format: functional, Macaca fascicularis; set-up: scale not given: the % may be the effect or the level left
Cynomolgus monkey [7] = test: Reduction of intraocular pressure in laser-induced ocular hypertensive cynomolgus monkey at 250 ug/eye after 1 hr; format: functional, Macaca fascicularis; set-up: scale not given: the % may be the effect or the level left
Cynomolgus monkey [8] = test: Reduction of intraocular pressure in ocular hypertensive cynomolgus monkey at 250 ug/eye after 3 hrs; format: functional, Macaca fascicularis; set-up: scale not given: the % may be the effect or the level left
Cynomolgus monkey [9] = test: Reduction of intraocular pressure in laser-induced ocular hypertensive cynomolgus monkey at 250 ug/eye after 3 hrs; format: functional, Macaca fascicularis; set-up: scale not given: the % may be the effect or the level left
[10] = Cytotoxicity against human GTM3 cells up to 30 uM after 24 hrs; format: cell-based; conditions: gtm3, 24 h
[11] = target: T1, Rho-associated protein kinase 1; test: Inhibition of ROCK1 in human GTM3 cells up to 10 uM by impedance assay; format: cell-based
Target sequence in this assay (Q13464 2-1354 limits assumed): as above

GTM3 [12] = test: Change in cellular morphology of human GTM3 cells assessed as decrease in vinculin staining density by immunofluorescence relative to control; format: functional, cell-based
In short: (§2)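 GTM-3 cells plated on glass coverslips one day before use, exposed to compound or DMSO control for 3 h, fixed in 2% paraformaldehyde in PBS 10 min at rt, then indirect immunofluorescence with anti-vinculin mAb and Alexa-488 anti-mouse F(ab')2 secondary; vinculin staining density and intensity compared with DMSO-treated cells.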

GTM3 [13] = test: Change in cellular morphology of human GTM3 cells assessed as decrease in vinculin staining intensity by immunofluorescence relative to control; format: functional, cell-based; in short: as §2
[14] = target: Ribosomal protein S6 kinase alpha-5 (Homo sapiens) (UniProt O75582); test: Inhibition of MSK1 at 10 uM
In short: (§3)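 Single-concentration screen at 10 µM in functional assays of a commercial kinase panel; percent inhibition reported when at least 50%.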

[15] = target: Aurora kinase B (Homo sapiens) (UniProt Q96GD4); test: Inhibition of aurora B at 10 uM; in short: as §3
[16] = target: T2, Serine/threonine-protein kinase Sgk1 (Homo sapiens) (UniProt O00141); test: Inhibition of SGk1 at 10 uM; in short: as §3
T2 sequence (whole entry): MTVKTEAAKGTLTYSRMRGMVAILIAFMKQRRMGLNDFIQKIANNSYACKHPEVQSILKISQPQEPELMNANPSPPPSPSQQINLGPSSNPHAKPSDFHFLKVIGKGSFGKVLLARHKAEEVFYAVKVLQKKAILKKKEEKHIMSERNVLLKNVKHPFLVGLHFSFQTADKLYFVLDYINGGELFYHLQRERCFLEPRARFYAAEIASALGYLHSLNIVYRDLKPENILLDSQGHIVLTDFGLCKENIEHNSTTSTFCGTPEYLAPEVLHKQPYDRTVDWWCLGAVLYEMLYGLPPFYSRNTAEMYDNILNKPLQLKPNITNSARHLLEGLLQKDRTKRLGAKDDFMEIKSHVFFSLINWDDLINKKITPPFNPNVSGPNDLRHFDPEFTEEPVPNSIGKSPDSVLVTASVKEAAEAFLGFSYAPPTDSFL

[17] = target: Serine/threonine-protein kinase N1 (Homo sapiens) (UniProt Q16512); test: Inhibition of PKN1 at 10 uM; in short: as §3
[18] = target: Ribosomal protein S6 kinase beta-1 (Homo sapiens) (UniProt P23443); test: Inhibition of p70S6K at 10 uM; in short: as §3
[19] = Inhibition of PKA at 10 uM
[20] = target: T1, Rho-associated protein kinase 1; test: Inhibition of ROCK1 assessed as ATP cunsumption at 96 uM relative to control; in short: as §1
Target sequence in this assay (Q13464 2-1354 limits assumed): as the sequence (Q13464 2-1354 limits assumed) above

[21] = target: T1, Rho-associated protein kinase 1; test: Inhibition of ROCK1 assessed as ATP cunsumption at 96 uM; in short: as §1
Target sequence in this assay (Q13464 2-1354 limits assumed): as the sequence (Q13464 2-1354 limits assumed) above

Serine/threonine-protein kinase N1 (Homo sapiens), sequence (Q16512 2-942 limits assumed): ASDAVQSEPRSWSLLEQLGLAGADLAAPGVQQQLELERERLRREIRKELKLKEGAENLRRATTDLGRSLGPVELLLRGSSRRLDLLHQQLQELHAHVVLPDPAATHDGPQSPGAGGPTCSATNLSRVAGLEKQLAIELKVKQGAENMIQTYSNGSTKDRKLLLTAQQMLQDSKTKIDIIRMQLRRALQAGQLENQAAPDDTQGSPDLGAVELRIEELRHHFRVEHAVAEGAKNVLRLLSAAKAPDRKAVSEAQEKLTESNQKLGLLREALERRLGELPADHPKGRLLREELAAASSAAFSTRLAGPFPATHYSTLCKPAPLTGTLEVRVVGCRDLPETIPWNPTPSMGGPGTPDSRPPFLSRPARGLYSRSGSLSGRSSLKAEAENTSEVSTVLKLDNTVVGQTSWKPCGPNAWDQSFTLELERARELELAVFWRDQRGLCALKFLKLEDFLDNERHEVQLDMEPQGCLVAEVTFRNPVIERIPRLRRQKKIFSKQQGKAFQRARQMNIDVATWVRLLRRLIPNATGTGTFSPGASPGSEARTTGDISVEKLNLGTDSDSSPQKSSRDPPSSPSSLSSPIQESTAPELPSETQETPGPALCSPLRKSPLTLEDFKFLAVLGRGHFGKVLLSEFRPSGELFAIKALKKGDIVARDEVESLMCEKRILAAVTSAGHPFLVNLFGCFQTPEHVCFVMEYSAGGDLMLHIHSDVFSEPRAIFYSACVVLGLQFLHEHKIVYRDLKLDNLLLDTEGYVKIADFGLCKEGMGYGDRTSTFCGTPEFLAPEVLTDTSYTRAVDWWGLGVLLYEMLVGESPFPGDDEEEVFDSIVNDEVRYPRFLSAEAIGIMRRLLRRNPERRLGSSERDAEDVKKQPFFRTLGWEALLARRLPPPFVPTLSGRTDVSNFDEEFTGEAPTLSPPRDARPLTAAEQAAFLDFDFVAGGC
Aurora kinase B (Homo sapiens), sequence (Q96GD4 whole entry): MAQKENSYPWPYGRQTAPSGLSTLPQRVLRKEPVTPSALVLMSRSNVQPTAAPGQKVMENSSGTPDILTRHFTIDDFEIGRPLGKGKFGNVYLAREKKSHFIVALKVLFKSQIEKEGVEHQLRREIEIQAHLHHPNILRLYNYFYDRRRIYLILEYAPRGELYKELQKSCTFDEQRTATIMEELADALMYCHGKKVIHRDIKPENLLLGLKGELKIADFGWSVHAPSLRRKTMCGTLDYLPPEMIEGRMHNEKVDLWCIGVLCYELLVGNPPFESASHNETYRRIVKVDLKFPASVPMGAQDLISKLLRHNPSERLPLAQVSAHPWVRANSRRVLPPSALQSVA
Ribosomal protein S6 kinase alpha-5 (Homo sapiens), sequence (O75582 whole entry, looked up): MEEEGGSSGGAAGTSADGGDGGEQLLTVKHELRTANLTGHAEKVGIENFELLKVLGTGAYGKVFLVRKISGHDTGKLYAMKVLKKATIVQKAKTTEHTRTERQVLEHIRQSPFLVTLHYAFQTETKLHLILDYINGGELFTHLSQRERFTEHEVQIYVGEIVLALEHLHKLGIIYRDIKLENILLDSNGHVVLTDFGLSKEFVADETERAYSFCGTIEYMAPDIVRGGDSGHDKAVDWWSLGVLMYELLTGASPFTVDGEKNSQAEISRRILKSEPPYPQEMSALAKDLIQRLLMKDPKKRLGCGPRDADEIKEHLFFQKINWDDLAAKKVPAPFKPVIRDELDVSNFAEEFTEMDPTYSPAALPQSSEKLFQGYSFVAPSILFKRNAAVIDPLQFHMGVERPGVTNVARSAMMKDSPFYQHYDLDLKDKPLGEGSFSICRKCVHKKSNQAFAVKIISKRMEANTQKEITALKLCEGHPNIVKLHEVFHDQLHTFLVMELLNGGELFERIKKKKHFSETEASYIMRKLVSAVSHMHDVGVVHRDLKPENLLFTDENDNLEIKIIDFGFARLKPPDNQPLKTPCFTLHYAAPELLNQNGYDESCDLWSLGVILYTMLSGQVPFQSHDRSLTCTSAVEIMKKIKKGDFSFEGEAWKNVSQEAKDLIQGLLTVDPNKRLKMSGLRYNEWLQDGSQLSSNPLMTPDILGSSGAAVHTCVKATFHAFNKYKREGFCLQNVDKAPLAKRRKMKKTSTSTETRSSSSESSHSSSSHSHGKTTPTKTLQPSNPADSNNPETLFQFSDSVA

Question: With `Cc1c(-c2ccnc(N)n2)sc2ccc(C(N)c3ccccc3)cc12` (racemic) as the compound, how does the pIC50 [1] read?
Answer: 7.70

Question: With `Cc1cccc(C(N)c2ccc3sc(-c4ccnc(N)n4)c(C)c3c2)c1` (racemic) as the compound, how does the pIC50 [1] read?
Answer: 7.30

Question: And the Emax [2]?
Answer: 67%

Question: With `Cc1c(-c2ccnc(N)n2)sc2ccc(CN)cc12` as the compound, how does the pIC50 [1] read?
Answer: 5.66

Question: With `Cc1c(-c2ccnc(N)n2)sc2ccc(C(N)C(C)C)cc12` (racemic) as the compound, how does the pIC50 [1] read?
Answer: 7.22

Question: With `Cc1c(-c2ccnc(N)n2)sc2ccc(Cc3cccc(C(=O)O)c3)cc12` as the compound, how does the pIC50 [1] read?
Answer: 7.22

Question: Which solubility [3] does the source give for `COc1cccc(Cc2ccc3sc(-c4ccnc(N)n4)c(C)c3c2)c1` here?
Answer: 40 µM (≈ 14.5 µg/mL)

Question: What about the pIC50 [1] of the same compound?
Answer: 6.64

Question: With `O=S(=O)(c1cccc2c(I)cccc12)N1CCCNCC1` as the compound, how does the pIC50 [1] read?
Answer: 4.42

Question: With `COc1ccccc1Cc1ccc2sc(-c3ccnc(N)n3)c(C)c2c1` as the compound, how does the pIC50 [1] read?
Answer: 5.01

Question: What does the source list for `CCCC(N)c1ccc2sc(-c3ccnc(N)n3)c(C)c2c1` (racemic)?
Answer: Activity (Cynomolgus monkey [4]): -12%; Activity (Cynomolgus monkey [5]): -26%; Activity (Cynomolgus monkey [6]): -20%; Activity (Cynomolgus monkey [7]): -19.6%; pIC50 [1]: 7.70; Activity (Cynomolgus monkey [8]): -13.9%; Activity (Cynomolgus monkey [9]): -24.1%

Question: For `C[C@@H](N)c1ccc(C(=O)Nc2ccnc3[nH]ccc23)cc1` [Y-39983], which Activity [10] is on record?
Answer: Non-toxic

Question: With `Cc1c(-c2ccnc(N)n2)sc2ccccc12` as the compound, how does the pIC50 [1] read?
Answer: 5.54

Question: With `Cc1c(-c2ccncc2)sc2ccc(Cl)cc12` as the compound, how does the pIC50 [1] read?
Answer: 4.55

Question: What about the inhibition [11] of the same compound?
Answer: inactive

Question: With `Cc1c(-c2ccnc(N)n2)sc2ccc(Cc3ccccc3)cc12` as the compound, how does the pIC50 [1] read?
Answer: 6.24

Question: With `Cc1c(-c2ccnc(N)n2)sc2ccc(C(N)CC(C)C)cc12` (racemic) as the compound, how does the pIC50 [1] read?
Answer: 7.52

Question: With `COc1ccc(Cc2ccc3sc(-c4ccnc(N)n4)c(C)c3c2)cc1` as the compound, how does the pIC50 [1] read?
Answer: 5.14

Question: Which results are given for `Cc1c(-c2c[nH]c3ncccc23)sc2ccc(Cl)cc12`?
Answer: pIC50 [1]: < 5.00; inhibition [11]: inactive

Question: With `COc1ccc(C(N)c2ccc3sc(-c4ccnc(N)n4)c(C)c3c2)cc1` (racemic) as the compound, how does the pIC50 [1] read?
Answer: 7.05

Question: What about the Emax [2] of the same compound?
Answer: 56%

Question: What does the source list for `CNc1nccc(-c2sc3ccc(Cl)cc3c2C)n1`?
Answer: pIC50 [1]: 5.92; Emax [2]: 17%; inhibition [11]: inactive

Question: What does the source list for `Cc1cncc2cccc(S(=O)(=O)N3CCCNCC3C)c12` (stereo not drawn)?
Answer: Activity (GTM3 [12]): Active; Activity (GTM3 [13]): Active

Question: Which solubility [3] does the source give for `Cc1c(-c2ccnc(N)n2)sc2ccc(Cc3cccc(O)c3)cc12` here?
Answer: 10 µM (≈ 3.47 µg/mL)

Question: And the inhibition [14]?
Answer: 94%

Question: And the inhibition [15]?
Answer: 82%

Question: And the inhibition [16]?
Answer: 61%

Question: And the pIC50 [1]?
Answer: 7.70

Question: What about the inhibition [17] of the same compound?
Answer: 53%

Question: And the inhibition [18]?
Answer: 55%

Question: And the inhibition [19]?
Answer: 67%

Question: With `Cc1c(-c2ccnc(N)n2)sc2ccc(Cl)cc12` as the compound, how does the pIC50 [1] read?
Answer: 5.82

Question: And the inhibition [11]?
Answer: inactive

Question: With `COC(=O)c1cccc(Cc2ccc3sc(-c4ccnc(N)n4)c(C)c3c2)c1` as the compound, how does the pIC50 [1] read?
Answer: 5.00

Question: With `CCC(N)c1ccc2sc(-c3ccnc(N)n3)c(C)c2c1` (racemic) as the compound, how does the pIC50 [1] read?
Answer: 6.85

Question: Which Emax [20] does the source give for `Cc1c(-c2ccnc(N)n2)sc2ccc(-c3ccccc3)cc12` here?
Answer: 35%

Question: What about the pIC50 [1] of the same compound?
Answer: 5.38

Question: With `Cc1c(-c2ccnc(N)n2)sc2ccc(Cc3cccc(C(F)(F)F)c3)cc12` as the compound, how does the pIC50 [1] read?
Answer: 5.07

Question: With `Cc1c(-c2ccnc3[nH]ccc23)sc2ccc(Cl)cc12` as the compound, how does the pIC50 [1] read?
Answer: 5.15

Question: What about the inhibition [11] of the same compound?
Answer: inactive

Question: With `Cc1c(-c2ccnc(N)c2)sc2ccc(Cl)cc12` as the compound, how does the pIC50 [1] read?
Answer: 5.08

Question: What about the Emax [2] of the same compound?
Answer: 44%

Question: And the inhibition [11]?
Answer: inactive

Question: With `Cc1c(-c2ccnc(N)n2)sc2ccc(C(C)N)cc12` (racemic) as the compound, how does the pIC50 [1] read?
Answer: 6.40

Question: With `Cc1c(-c2cc(N)ncn2)sc2ccc(Cl)cc12` as the compound, how does the pIC50 [1] read?
Answer: 4.89

Question: And the inhibition [11]?
Answer: inactive

Question: With `Cc1c(-c2ccnc(N)n2)sc2ccc(Nc3cccc(O)c3)cc12` as the compound, how does the solubility [3] read?
Answer: 30 µM (≈ 10.5 µg/mL)

Question: With `Cc1c(-c2ccnc(N)n2)sc2ccc(C(N)c3cccc(Cl)c3)cc12` (racemic) as the compound, how does the pIC50 [1] read?
Answer: 7.52

Question: With `Cc1c(-c2ccnc(N(C)C)n2)sc2ccc(Cl)cc12` as the compound, how does the pIC50 [1] read?
Answer: < 4.00

Question: What about the Activity [21] of the same compound?
Answer: inactive

Question: What about the inhibition [11] of the same compound?
Answer: inactive

Question: With `COc1cccc(C(N)c2ccc3sc(-c4ccnc(N)n4)c(C)c3c2)c1` (racemic) as the compound, how does the pIC50 [1] read?
Answer: 7.70

Question: What about the Emax [2] of the same compound?
Answer: 46%
